TAAR1 agonist – human TAAR1 agonism; activation, % at 3 µM; 360,000 compounds, 0.99% hits; CHO RD-HGA16 TAAR1, Fluo-8 calcium fluorescence; vehicle wells 0%, saturating PEA agonist 100%; AID 624467;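 active = activation above the mean activation of all test compounds in the run plus 3 SD, cut at about 38% in these data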
Target sequence (Q96RJ0 whole entry, looked up): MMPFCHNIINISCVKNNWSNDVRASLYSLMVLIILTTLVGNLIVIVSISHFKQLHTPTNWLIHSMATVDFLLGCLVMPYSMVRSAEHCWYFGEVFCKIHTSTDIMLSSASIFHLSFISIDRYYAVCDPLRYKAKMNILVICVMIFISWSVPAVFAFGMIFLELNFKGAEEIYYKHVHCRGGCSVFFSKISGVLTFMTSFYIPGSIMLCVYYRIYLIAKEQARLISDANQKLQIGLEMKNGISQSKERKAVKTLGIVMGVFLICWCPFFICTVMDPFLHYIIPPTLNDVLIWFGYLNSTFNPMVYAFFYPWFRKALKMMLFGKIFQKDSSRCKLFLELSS
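Repeats: no replicates (n 1) | Material: CHO-derived RD-HGA16 cells with stable Gα16 and human TAAR1 | Technique: Kinetic Fluo-8 calcium fluorescence | Schedule: 17-24 h seeding, 75 min 37 °C dye, 30 min RT | Evaluation: % activation from peak over basal fluorescence ratio, DMSO-to-PEA scaled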
OX1R antag-1 – human HCRTR1 antagonism. O43613. CHO/OX1R cells, Fluo-8 calcium fluorescence, orexin A. inhibition, % at 5 µM. 330,000 compounds, 0.43% hits;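 active = inhibition above its plate's threshold, mean inhibition of all tested compounds on the plate plus 3 SD, cut at about 37% in these data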;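 note: 0% = orexin A challenge wells and 100% = SB-334867-A antagonist wells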
OX1R antag-2 – antagonists of human orexin 1 receptor (OX1R); 330,000 compounds, 1.8% hits; inhibition, % at 6.6 µM; AID 485270; OX1R-expressing cells, FRET antagonist read-out; in the data active = inhibition mostly above about 38%, no sharp cut-off; inactive = mostly below about 40%;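 note: 0% = agonist challenge alone and 100% = reference antagonist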
CHO parental Ca – counter-screen: ATP calcium response change in parental CHO cells | parental CHO-K1, ATP-induced calcium, Fluo-8 fluorescence | inhibition, % at 5.6 µM | 330,000 compounds, 0.63% hits;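 active = inhibition above that plate's mean sample inhibition plus 3 SD, cut at about 26% in these data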;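 note: 0% = ATP-challenged DMSO wells and 100% = DMSO wells without ATP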
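Assay system – parental CHO cells · Reagent – ATP stimulus · Detection – intracellular calcium via Fluo-8 no-wash fluorescent dye · Evaluation – percent inhibition of ATP-evoked calcium rise, normalized to controls · Controls – ATP wells versus no-ATP DMSO wells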
TAAR1 antagonist – human TAAR1 antagonism; CHO RD-HGA16 TAAR1, Fluo-8 calcium fluorescence, antagonist; inhibition, % at 3 µM; 360,000 compounds, 1.5% hits; AID 624466;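 active = inhibition above a per-plate cutoff, the mean inhibition of test compounds on that plate plus 3 SD, cut at about 49% in these data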;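 note: 0% = DMSO plus EC80 beta-PEA response and 100% = DMSO alone without agonist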
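Material: CHO RD-HGA16 cells bearing hTAAR1; compound dosing: one-point dosing, 3 µM nominal final; schedule: dye loading 75 min at 37 °C, then 30 min room temperature; measured by: calcium fluorescence with Fluo-8; control set: vehicle and agonist controls; replication: n of 1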
GPR7 antagonist – human neuropeptides B/W receptor 1 antagonism | GPR7-expressing cells, fluorescence antagonist assay | inhibition, % at 4.4 µM | 290,000 compounds, 1.1% hits | AID 1861; in the data active = inhibition above about 16%, passing the limit was not always enough;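 note: cells stimulated with the agonist NPW; 0% = agonist with vehicle and 100% = vehicle without agonist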
The depositor's hits bear a star. A selection: hits, their analogues and other compounds. The true share with any hit is near 4.6%.

`C[C@@H]1CN(c2ccc(N3CCNC[C@@H]3C)cc2C#N)C[C@H](C)O1` gave TAAR1 agonist 2 and TAAR1 antagonist -28.
For COc1ccc(-c2c(C(=O)c3ccc(Br)cc3)[nH]c(N)c2C(=O)NCCc2c[nH]c3ccccc23)cc1OC the results were TAAR1 agonist 10 and TAAR1 antagonist 44.
`CC(=O)Nc1ccc(S(=O)(=O)N2c3ccccc3C(C)=CC2(C)C)cc1` gave TAAR1 agonist 6, OX1R antag-1 -16, OX1R antag-2 21, CHO parental Ca -13, TAAR1 antagonist -17 and GPR7 antagonist 22*.
For CN(C(=O)COC(=O)c1cc([N+](=O)[O-])ccc1Cl)c1ccccc1 the results were TAAR1 agonist 5, OX1R antag-1 -12, OX1R antag-2 66*, CHO parental Ca -20, TAAR1 antagonist -18 and GPR7 antagonist -9.
Screening OCCN=c1cc(-c2ccccc2)oc2ccc(Cl)cc12 returned OX1R antag-1 -38, OX1R antag-2 47*, CHO parental Ca -17 and GPR7 antagonist 3.
`Cc1ccc(-c2cc(-c3ccc(C)cc3O)[nH]n2)cc1` gave TAAR1 agonist 5, OX1R antag-1 -31, OX1R antag-2 10, CHO parental Ca -16, TAAR1 antagonist -3 and GPR7 antagonist -15.
Screening Cc1nn(C)c(C)c1CN(C)S(=O)(=O)c1ccc2ccccc2c1 returned TAAR1 agonist 7, OX1R antag-1 27, OX1R antag-2 53*, CHO parental Ca 38*, TAAR1 antagonist 23 and GPR7 antagonist 14.
Screening COc1ccc(OC)c(NC(=O)C2CCCN(S(=O)(=O)c3cccc4nsnc34)C2)c1 (centres undefined) returned TAAR1 agonist 5, OX1R antag-1 -11, OX1R antag-2 58, CHO parental Ca 2, TAAR1 antagonist 21 and GPR7 antagonist -3.
For CCOc1ccc(NC(=O)CN(C)C(=O)c2cn(-c3ccc(C)cc3)nc2-c2cccc(OC)c2)cc1OCC the results were TAAR1 agonist 9 and TAAR1 antagonist 64*.
O=C(O)CC1(CC(=O)Nc2cc(C(F)(F)F)cc(C(F)(F)F)c2)CCCCC1 was read as TAAR1 agonist 2, OX1R antag-1 2, OX1R antag-2 42*, CHO parental Ca -2, TAAR1 antagonist -30 and GPR7 antagonist -4.
`O=S(=O)(c1cccc2nsnc12)N1CCNCC1` gave TAAR1 agonist -5, OX1R antag-1 -13, OX1R antag-2 55*, CHO parental Ca 3, TAAR1 antagonist 6 and GPR7 antagonist -3.
`COc1ccc(C(C(=O)NCc2ccccc2)N(Cc2ccco2)C(=O)c2snc(C(N)=O)c2N)cc1OC` (centres undefined) gave TAAR1 agonist 18, OX1R antag-1 -7, OX1R antag-2 9, CHO parental Ca -6, TAAR1 antagonist 57* and GPR7 antagonist -4.
CCCC#C/C(CCC)=C1\c2ccccc2C(=O)N1c1ccccc1 was read as TAAR1 agonist -1 and TAAR1 antagonist -19.
For Cn1c(=O)c2ccccc2n(C)c1=O the results were TAAR1 agonist 1 and TAAR1 antagonist -13.
COc1ccccc1N=c1scc(-c2ccc3c(c2)NC(=O)CO3)n1CC1CCCO1 (centres undefined) was read as TAAR1 agonist 11, OX1R antag-1 -21, OX1R antag-2 29, CHO parental Ca -22, TAAR1 antagonist 43 and GPR7 antagonist -9.
`CCc1cccc(CC)c1N1C(=O)C2=C(SCCCS2)C1=O` gave TAAR1 agonist 40* and TAAR1 antagonist 47.
`O=c1ccc2nc3ccccc3sc-2c1` gave TAAR1 agonist 1 and TAAR1 antagonist 3.
For COc1cccc(-c2cc(C(F)(F)F)n3ncc(C(=O)O)c3n2)c1 the results were TAAR1 agonist 3, OX1R antag-1 -24, OX1R antag-2 51*, CHO parental Ca -5, TAAR1 antagonist -6 and GPR7 antagonist 2.
Screening Clc1cccc(CN2CCN(c3ncc(Cc4ccccc4)cn3)CC2)c1Cl returned TAAR1 agonist -1 and TAAR1 antagonist -10.
